In ChEMBL document CHEMBL1138526, “Design, synthesis, and biological activity of boronic acid-based histone deacetylase inhibitors” (J Med Chem, 2009):

What was measured:
Histone deacetylase = test: Inhibition of HDAC in human HeLa cell nuclear extracts by fluorimetry; type: cell-based
[1] = target: T1, Histone deacetylase (Homo sapiens) (UniProt Q13547+O15379+Q9UBN7+Q92769+Q9UQL6+Q8WUI4+Q9BY41+Q96DB2+P56524+Q9UKV0+Q969S8); test: Inhibition of HDAC in human HeLa cell nuclear extracts at 100 uM by fluorimetry; type: cell-free
[2] = target: T2, Protein deacetylase HDAC6 (Homo sapiens, UniProt Q9UBN7); test: Inhibition of human recombinant HDAC6 by fluorimetry
T2 sequence (Q9UBN7 whole entry): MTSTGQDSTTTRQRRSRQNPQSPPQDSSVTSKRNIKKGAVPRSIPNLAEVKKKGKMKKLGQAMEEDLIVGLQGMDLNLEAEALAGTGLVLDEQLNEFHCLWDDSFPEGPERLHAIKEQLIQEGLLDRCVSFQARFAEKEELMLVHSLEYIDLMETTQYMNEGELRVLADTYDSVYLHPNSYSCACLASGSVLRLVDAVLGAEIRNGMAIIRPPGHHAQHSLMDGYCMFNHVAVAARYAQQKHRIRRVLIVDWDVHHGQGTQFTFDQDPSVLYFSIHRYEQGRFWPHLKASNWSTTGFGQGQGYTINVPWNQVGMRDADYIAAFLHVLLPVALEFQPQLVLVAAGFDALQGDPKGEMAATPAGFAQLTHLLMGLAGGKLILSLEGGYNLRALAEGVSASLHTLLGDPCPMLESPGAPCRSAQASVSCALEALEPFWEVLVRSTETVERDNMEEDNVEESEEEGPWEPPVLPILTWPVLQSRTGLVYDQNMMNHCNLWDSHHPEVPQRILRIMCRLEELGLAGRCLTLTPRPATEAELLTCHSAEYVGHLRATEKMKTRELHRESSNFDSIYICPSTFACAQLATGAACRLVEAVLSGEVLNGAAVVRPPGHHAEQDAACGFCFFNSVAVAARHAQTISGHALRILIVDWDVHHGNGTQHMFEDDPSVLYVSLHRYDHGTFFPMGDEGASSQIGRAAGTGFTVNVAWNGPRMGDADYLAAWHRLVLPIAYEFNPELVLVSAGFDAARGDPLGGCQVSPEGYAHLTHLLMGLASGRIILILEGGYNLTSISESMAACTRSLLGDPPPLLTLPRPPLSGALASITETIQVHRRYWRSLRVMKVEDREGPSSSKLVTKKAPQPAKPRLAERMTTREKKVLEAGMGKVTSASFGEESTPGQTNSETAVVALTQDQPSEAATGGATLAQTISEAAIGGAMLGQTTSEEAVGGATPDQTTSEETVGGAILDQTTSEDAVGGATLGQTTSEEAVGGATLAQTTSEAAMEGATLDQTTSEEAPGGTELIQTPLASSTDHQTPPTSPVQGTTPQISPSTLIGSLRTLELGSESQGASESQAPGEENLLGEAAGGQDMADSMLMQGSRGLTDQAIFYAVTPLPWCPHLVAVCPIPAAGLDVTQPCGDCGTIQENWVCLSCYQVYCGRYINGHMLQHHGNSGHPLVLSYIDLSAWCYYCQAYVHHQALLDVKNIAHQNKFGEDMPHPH

Histone deacetylase 1 [3] = target: T3, Histone deacetylase 1 (Homo sapiens, UniProt Q13547); test: Inhibition of human recombinant HDAC1 by fluorimetry
Histone deacetylase 8 = target: T4, Histone deacetylase 8 (Homo sapiens, UniProt Q9BY41); test: Inhibition of human recombinant HDAC8 by fluorimetry
T4 sequence (Q9BY41 whole entry): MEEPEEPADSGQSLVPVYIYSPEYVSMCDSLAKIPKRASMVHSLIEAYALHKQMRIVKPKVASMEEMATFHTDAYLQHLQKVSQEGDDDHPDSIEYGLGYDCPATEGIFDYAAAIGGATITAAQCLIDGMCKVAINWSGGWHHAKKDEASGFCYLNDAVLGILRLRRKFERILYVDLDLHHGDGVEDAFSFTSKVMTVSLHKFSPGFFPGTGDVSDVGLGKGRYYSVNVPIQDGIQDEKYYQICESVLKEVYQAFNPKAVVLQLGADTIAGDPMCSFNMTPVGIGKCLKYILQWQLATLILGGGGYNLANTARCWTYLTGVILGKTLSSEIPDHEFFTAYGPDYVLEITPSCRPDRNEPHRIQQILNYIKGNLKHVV

Histone deacetylase 2 = Histone deacetylase 2 (Homo sapiens, UniProt Q92769); test: Inhibition of human recombinant HDAC2 by fluorimetry
[4] = target: T1, Histone deacetylase (Homo sapiens); test: Inhibition of HDAC in human HCT116 cells assessed as induction of histone H4 acetylation after 8 hrs by Western blot analysis; type: cell-based; settings: HCT-116
HCT-116 = test: cells; type: functional; settings: Homo sapiens, HCT-116, 48 h
DMS-114 = test: Growth inhibition of human DMS114 cells after 48 hrs by sulforhodamine B assay; type: functional
How it was run: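 GI50 read from growth inhibition of DMS114 lung cancer cells, one line in a nine-line human cancer panel; each value is the mean of two separate experiments.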

[5] = Ratio of GI50 for human MKN45 cells to IC50 for human recombinant HDAC2; set-up: species or system MKN-45
SNB-78 = test: cells; type: functional; settings: Homo sapiens, SNB-78, 48 h
[6] = Ratio of GI50 for human MKN45 cells to IC50 for HDAC in human HeLa cells
PC-3 = test: cells; type: functional; settings: Homo sapiens, PC-3, 48 h
LOX IMVI = test: cells; type: functional; settings: Homo sapiens, 48 h
[7] = target: T5, Protein deacetylase HDAC6 (Homo sapiens) (UniProt Q9UBN7); test: Inhibition of HDAC6 in human HCT116 cells assessed as induction of alpha tubulin acetylation after 8 hrs by Western blot analysis; type: cell-based; settings: HCT-116
T5 sequence (whole entry): T2 sequence (Q9UBN7 whole entry)

cells [8] = type: functional; settings: Homo sapiens, HBC5, 48 h
cells [9] = type: functional; settings: Homo sapiens, RXF 631, 48 h
[10] = Ratio of GI50 for human MKN45 cells to IC50 for human recombinant HDAC1; set-up: species or system MKN-45
MKN-45 = test: cells; type: functional; settings: Homo sapiens, MKN-45, 48 h
SK-OV-3 = test: cells; type: functional; settings: Homo sapiens, SK-OV-3, 48 h
Histone deacetylase 1 [11] = target: T3, Histone deacetylase 1; test: Inhibition of human recombinant HDAC1 at 10 uM by fluorimetry

T3 sequence (Q13547 whole entry): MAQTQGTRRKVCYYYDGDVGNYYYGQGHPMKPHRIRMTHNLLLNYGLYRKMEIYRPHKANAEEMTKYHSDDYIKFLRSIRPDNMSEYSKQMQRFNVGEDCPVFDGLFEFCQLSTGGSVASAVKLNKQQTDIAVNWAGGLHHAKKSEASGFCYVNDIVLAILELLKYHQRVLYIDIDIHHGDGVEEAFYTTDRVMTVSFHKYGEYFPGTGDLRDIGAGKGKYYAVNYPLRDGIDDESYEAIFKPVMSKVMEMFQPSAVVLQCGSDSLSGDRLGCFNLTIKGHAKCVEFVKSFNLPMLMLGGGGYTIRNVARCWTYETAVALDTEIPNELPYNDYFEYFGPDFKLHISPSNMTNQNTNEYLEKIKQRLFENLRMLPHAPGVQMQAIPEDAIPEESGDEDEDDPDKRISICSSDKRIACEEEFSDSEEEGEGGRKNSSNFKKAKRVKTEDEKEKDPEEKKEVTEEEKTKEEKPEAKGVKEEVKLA
Chain of Histone deacetylase 2 (Q92769 whole entry): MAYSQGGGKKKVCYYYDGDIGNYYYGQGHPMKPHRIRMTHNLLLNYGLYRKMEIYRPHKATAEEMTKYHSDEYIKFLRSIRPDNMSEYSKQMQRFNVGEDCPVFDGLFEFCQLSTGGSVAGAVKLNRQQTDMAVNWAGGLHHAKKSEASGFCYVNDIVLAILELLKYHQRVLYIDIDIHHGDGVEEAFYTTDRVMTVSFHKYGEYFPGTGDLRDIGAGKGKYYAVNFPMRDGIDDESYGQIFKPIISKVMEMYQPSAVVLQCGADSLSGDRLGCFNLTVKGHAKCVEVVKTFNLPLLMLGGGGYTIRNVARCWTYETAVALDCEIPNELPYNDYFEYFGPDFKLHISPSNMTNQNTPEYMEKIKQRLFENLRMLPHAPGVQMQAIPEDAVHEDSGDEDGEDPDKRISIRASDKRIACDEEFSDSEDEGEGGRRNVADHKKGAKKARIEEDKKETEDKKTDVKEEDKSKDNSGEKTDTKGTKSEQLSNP

O=C(NC(CCCCCB(O)O)C(=O)Nc1cccc(-c2ccccc2)c1)c1cncs1 (stereo unspecified)
IC50 (Histone deacetylase): 1.4 µM

CC(C)(C)OC(=O)NC(CCCCCB(O)O)C(=O)Nc1cnc2ccccc2c1 (stereo unspecified)
IC50 (Histone deacetylase): 16 µM | inhibition [1]: 86%

O=C(NC(CCCCCB(O)O)C(=O)Nc1cccc(-c2ccccc2)c1)OCc1ccccc1 (stereo unspecified)
IC50 (Histone deacetylase): 4.2 µM

O=C(CCCCCCB(O)O)Nc1nc2ccccc2s1
IC50 (Histone deacetylase): > 100 µM | inhibition [1]: 5.1%

O=C(CCCCCCB(O)O)Nc1cccc(-c2ccccc2)c1
IC50 (Histone deacetylase): > 100 µM | inhibition [1]: 40%

O=C(Nc1cccnc1)C(CCCCCB(O)O)C(=O)Nc1cccc(-c2ccccc2)c1 (stereo unspecified)
IC50 (Histone deacetylase): 51 µM

CN(C)c1ccc(C(=O)NC(CCCCCB(O)O)C(=O)Nc2cccc(-c3ccccc3)c2)cc1 (stereo unspecified)
IC50 (Histone deacetylase): 13 µM

O=C(N[C@H](CCCCCB(O)O)C(=O)Nc1cccc(-c2ccccc2)c1)c1ccccc1
IC50 [2]: 24 µM | IC50 (Histone deacetylase): 17 µM | IC50 (Histone deacetylase 1 [3]): > 100 µM | IC50 (Histone deacetylase 8): > 100 µM | IC50 (Histone deacetylase 2): > 100 µM

CC(C)(C)OC(=O)NC(CCCCCB(O)O)C(=O)Nc1ccc(Oc2ccccc2)cc1 (stereo unspecified)
IC50 (Histone deacetylase): > 100 µM | inhibition [1]: 15%

O=C(N[C@@H](CCCCCB(O)O)C(=O)Nc1cccc(-c2ccccc2)c1)c1cncs1
Activity [4]: Dose-dependent effect | GI50 (HCT-116): 0.73 µM | IC50 [2]: 0.11 µM | GI50 (DMS-114; Homo sapiens, DMS-114, 48 h): 2.4 µM | Ratio [5]: 6.6 | IC50 (Histone deacetylase): 0.92 µM | GI50 (SNB-78): 9.1 µM | Ratio [6]: 3.8 | IC50 (Histone deacetylase 1 [3]): 2.2 µM | GI50 (PC-3): 6.7 µM | GI50 (LOX IMVI): 1.3 µM | IC50 (Histone deacetylase 8): 6.6 µM | Activity [7]: Dose-dependent effect | GI50 (cells [8]): 6.5 µM | GI50 (cells [9]): 3.2 µM | Ratio [10]: 1.6 | GI50 (MKN-45): 3.5 µM | IC50 (Histone deacetylase 2): 0.53 µM | GI50 (SK-OV-3): 2.2 µM

O=C(N[C@@H](CCCCCB(O)O)C(=O)Nc1cccc(-c2ccccc2)c1)c1cccnc1
Activity [4]: Dose-dependent effect | IC50 [2]: 0.32 µM | Ratio [5]: 6.6 | IC50 (Histone deacetylase): 1.4 µM | Ratio [6]: 3.9 | IC50 (Histone deacetylase 1 [3]): 2.8 µM | IC50 (Histone deacetylase 8): 23 µM | Activity [7]: Dose-dependent effect | Ratio [10]: 2 | GI50 (MKN-45): 5.5 µM | IC50 (Histone deacetylase 2): 0.83 µM

O=C(NC(CCCCCB(O)O)C(=O)Nc1cccc(-c2ccccc2)c1)c1ccccc1 (stereo unspecified)
IC50 (Histone deacetylase): 2 µM

CC(C)(C)OC(=O)NC(CCCCCB(O)O)C(=O)Nc1cccc(Oc2ccccc2)c1 (stereo unspecified)
IC50 (Histone deacetylase): > 100 µM | inhibition [1]: 38%

O=C(NC(CCCCCB(O)O)C(=O)Nc1cccc(-c2ccccc2)c1)c1cc2ccccc2[nH]1 (stereo unspecified)
IC50 (Histone deacetylase): 11 µM

O=C(NC(CCCCCB(O)O)C(=O)Nc1cccc(-c2ccccc2)c1)c1ccc2ccccc2n1 (stereo unspecified)
IC50 (Histone deacetylase): > 100 µM

CC(C)(C)OC(=O)NC(CCCCCB(O)O)C(=O)Nc1nc2ccccc2s1 (stereo unspecified)
IC50 (Histone deacetylase): 23 µM | inhibition [1]: 78%

CC(C)(C)OC(=O)NC(CCCCCB(O)O)C(=O)Nc1cccc(-c2ccccc2)c1 (stereo unspecified)
IC50 (Histone deacetylase): 12 µM | inhibition [1]: 85%

O=C(N[C@H](CCCCCB(O)O)C(=O)Nc1cccc(-c2ccccc2)c1)c1cncs1
GI50 (HCT-116): 16 µM | IC50 [2]: 5.6 µM | GI50 (DMS-114; Homo sapiens, DMS-114, 48 h): 17 µM | IC50 (Histone deacetylase): 24 µM | GI50 (SNB-78): 13 µM | IC50 (Histone deacetylase 1 [3]): > 100 µM | GI50 (PC-3): 18 µM | GI50 (LOX IMVI): 19 µM | IC50 (Histone deacetylase 8): > 100 µM | GI50 (cells [8]): 20 µM | GI50 (cells [9]): 19 µM | GI50 (MKN-45): 21 µM | IC50 (Histone deacetylase 2): > 100 µM | GI50 (SK-OV-3): 19 µM

CC(C)(C)OC(=O)NC(CCCCCB(O)O)C(=O)Nc1ccccc1 (stereo unspecified)
IC50 (Histone deacetylase): > 100 µM | inhibition [1]: 42%

O=C(CCCCCCB(O)O)Nc1cnc2ccccc2c1
IC50 (Histone deacetylase): > 100 µM | inhibition [1]: 32%

O=C(CCCCCCB(O)O)Nc1cccc(Oc2ccccc2)c1
IC50 (Histone deacetylase): > 100 µM | inhibition [1]: 1.8%

O=C(CCCCCCB(O)O)Nc1ccccc1
IC50 (Histone deacetylase): > 100 µM | inhibition [1]: 37%

O=C(N[C@@H](CCCCCB(O)O)C(=O)Nc1cccc(-c2ccccc2)c1)c1ccccc1
Activity [4]: Dose-dependent effect | IC50 [2]: 1.1 µM | Ratio [5]: 2.6 | inhibition (Histone deacetylase 1 [11]): 38% | IC50 (Histone deacetylase): 1.6 µM | Ratio [6]: 5.8 | IC50 (Histone deacetylase 1 [3]): > 10 µM | IC50 (Histone deacetylase 8): > 100 µM | Activity [7]: Dose-dependent effect | Ratio [10]: < 0.93 | GI50 (MKN-45): 9.3 µM | IC50 (Histone deacetylase 2): 3.6 µM

O=C(Nc1ccccc1)C(CCCCCB(O)O)C(=O)Nc1cccc(-c2ccccc2)c1 (stereo unspecified)
IC50 (Histone deacetylase): 30 µM

O=C(CCCCCCC(=O)Nc1ccccc1)NO [VORINOSTAT]
GI50 (DMS-114): 2.9 µM

O=C(CCCCCCB(O)O)Nc1ccc(Oc2ccccc2)cc1
IC50 (Histone deacetylase): > 100 µM | inhibition [1]: 2.2%

O=C(N[C@H](CCCCCB(O)O)C(=O)Nc1cccc(-c2ccccc2)c1)c1cccnc1
IC50 [2]: 14 µM | IC50 (Histone deacetylase): 15 µM | IC50 (Histone deacetylase 1 [3]): > 100 µM | IC50 (Histone deacetylase 8): > 100 µM | IC50 (Histone deacetylase 2): 99 µM

O=C(NC(CCCCCB(O)O)C(=O)Nc1cccc(-c2ccccc2)c1)c1cccnc1 (stereo unspecified)
IC50 (Histone deacetylase): 2 µM

O=C(NC(CCCCCB(O)O)C(=O)Nc1cccc(-c2ccccc2)c1)c1cscn1 (stereo unspecified)
IC50 (Histone deacetylase): 4.7 µM
